Diaph act CS: compounds boosting diaphorase resazurin reduction – biochemical, uHTS, resorufin fluorescence, counter-screen for diaphorase-coupled primary assays, primary screen. 190,000 compounds, 0.005% hits. activation factor at 20 µM. Diaphorase/resazurin coupled assay, 16 min; stronger effect = higher value; 1 = vehicle wells, 0 = NADH-free wells;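 active = diaphorase activity raised at least twofold by the compound at 20 µM; inactive = activation factor below 2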
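Measured by – red resorufin fluorescence at 544/590 nm excitation/emission · Test system – Clostridium kluyveri diaphorase, purified enzyme · Incubation – reaction time 16 min, room temperature · Buffer or medium – 50 mM HEPES pH 7.4 with 4.542 mM MgCl2, 0.005% Tween 20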
G6PDH counter: L. mesenteroides G6PDH inhibitors, counter-screen for G6PDH-coupled screening assays, biochemical, Leuconostoc mesenteroides enzyme | 200,000 compounds, 0.12% hits | inhibition, % at 5 µM | Purified L. mesenteroides G6PDH, diaphorase/resazurin coupled fluorescence, 45 min | glucose-6-phosphate dehydrogenase [Leuconostoc mesenteroides]; in the data active = inhibition above about 50%
Redox H2O2 prof: compounds producing H2O2 with reducing agent – biochemical, NIH compound library profiling, artefact control for MLSCN library redox annotation, primary screen | DTT-dependent redox cycling H2O2, phenol red/HRP absorbance; 100% = 100 µM peroxide control, 0% = buffer | AID 878, 2007 | activation, % at 10 µM | 200,000 compounds, 0.03% hits;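 active = activation of at least 50% relative to the plate's high and low controls in the primary single-dose screen; inactive = activation below 50%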;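 note: compound incubated with DTT at 0.8 mM final as the reducing agent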
PMI act hi M6P: human PMI activators, high substrate, primary screen, biochemical, fluorescence intensity, near-saturating mannose 6-phosphate; Mannose-6-phosphate isomerase (Homo sapiens), P34949; coupled PMI enzyme assay, resazurin fluorescence, 20 min; stronger effect = higher value; 1 = untreated enzyme, 0 = substrate-free blank; activation factor at 20 µM; 190,000 compounds, 0.34% hits;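 active = activation factor of 2 or more at 20 µM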
Target sequence (P34949 whole entry, looked up): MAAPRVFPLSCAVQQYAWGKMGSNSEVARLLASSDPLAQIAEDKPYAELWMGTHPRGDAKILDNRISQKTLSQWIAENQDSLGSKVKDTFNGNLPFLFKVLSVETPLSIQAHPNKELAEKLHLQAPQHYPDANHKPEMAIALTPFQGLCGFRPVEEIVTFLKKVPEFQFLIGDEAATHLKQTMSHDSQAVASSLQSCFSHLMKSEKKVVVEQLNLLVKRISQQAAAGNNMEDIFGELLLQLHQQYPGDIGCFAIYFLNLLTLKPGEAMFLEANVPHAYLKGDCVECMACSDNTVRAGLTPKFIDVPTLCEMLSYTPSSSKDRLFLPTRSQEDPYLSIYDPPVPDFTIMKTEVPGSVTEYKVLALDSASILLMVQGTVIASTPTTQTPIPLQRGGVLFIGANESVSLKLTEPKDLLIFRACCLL
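Technique: Diaphorase-driven resazurin-to-resorufin fluorescence, excitation 544, emission 590 nm | Assay system: Human PMI in coupled enzyme assay | Times: Enzyme reaction with compound 20 min at room temperature | Medium: HEPES-buffered pH 7.4 with magnesium and detergent | Reagent: Mannose-6-phosphate 1.0 mM (near-saturating) plus 0.22 mM NADP+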
Diaphorase inh: diaphorase inhibitors and chemical oxidizers, primary screen, counter-screen for diaphorase-coupled primary assays, biochemical, uHTS, resorufin fluorescence; 190,000 compounds, 0.69% hits; diaphorase resazurin-to-resorufin fluorescence, NADH, 16 min; bacterial (C. kluyveri) enzyme, not human; AID 1217, 2008; inhibition, % at 20 µM;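 active = primary screen inhibition at 20 µM above a set limit, cut at about 50% in these data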;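 note: plate controls were DMSO with full reaction for no effect and wells lacking NADH for full effect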
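controls = No-NADH positive control and DMSO neutral control | system = Clostridium kluyveri diaphorase enzyme | timing = reaction incubation of 16 min at room temperature | signal = resorufin fluorescence 544/590 nm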
PMI act: activators of human PMI, primary screen, biochemical, fluorescence intensity, near-Km mannose 6-phosphate; Mannose-6-phosphate isomerase (Homo sapiens), P34949; purified human PMI, coupled resazurin fluorescence, 20 min; stronger effect = higher value; 1 = vehicle control, 0 substrate-free wells; activation factor at 20 µM; 190,000 compounds, 0.005% hits;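 active = activation factor of 2 or more at 20 µM, relative to plate controls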
The depositor's hits bear a star; nt = no result shown. Hits are enriched below; roughly 1.1% of the tested compounds scored in any of these assays.

SMILES	Diaph act CS	G6PDH counter	Redox H2O2 prof	PMI act hi M6P	Diaphorase inh	PMI act
CC(=O)N(\C=C/C=C/C=C1\Sc2ccccc2C1=O)c1ccccc1	0.5	3	-1	0.6	53*	0.7
CC(=O)NC1=C(NC2CCS(=O)(=O)C2)C(=O)c2ccccc2C1=O (configuration not stated)	0.6	-12	0	0.9	39	0.7
CCC(NC(=O)/C(=C\c1ccc2c(c1)OCO2)NC(C)=O)C(=O)O (configuration not stated)	0.9	-2	-1	1	7	0.9
COc1cc(CNc2ccc3[nH]c(=O)[nH]c3c2)cc(Br)c1OCC(=O)NC(C)(C)C	0.6	2	0	0.7	40	0.7
Cc1ccc(C2=NC(=O)/C(=C/c3cc(O)c(O)c(Br)c3)S2)cc1	0.2	4	0	0.5	81*	0.2
COc1ccc(S(=O)(=O)NC(C)CCc2ccccc2)cc1 (configuration not stated)	0.9	15	0	1	10	1
CCn1nc(C)c(CNC(=O)Nc2ccc3c(c2)OCO3)c1C	1	4	-1	0.9	2	1
Cn1cccc1/C=N/n1c(-c2ccc(Cl)cc2Cl)n[nH]c1=S	0.3	-12	2	0.8	72*	0.8
O=C(CCCCCN1C(=O)c2cccc3cccc(c23)C1=O)NCCO	1	4	0	1.1	1	1.1
CC(=O)c1ccc(NC(=O)CC2Nc3cccc4cccc(c34)NC2=O)cc1 (configuration not stated)	0.2	20	1	0.9	84*	0.8
COc1ccc(NC(=O)CCC(=O)c2cccs2)cc1S(=O)(=O)Nc1ccc(Cl)cc1	0.5	-14	0	0.9	50*	0.7
CCOc1ccc(CNc2ccc(N3CCCC3)cc2)cc1	0.3	-20	1	0.2	75*	0.1
COc1ccc(/C=N/NC(=O)c2nn(-c3ccccc3)c(=O)c3c(N)scc23)cc1	0.4	30	-4	0.5	57*	0.4
CCOc1ccc2nc3c(cc2c1)CN(CCOC)C(=NCCOC)S3	0.9	6	2	0.9	14	0.9
N#CC(C#N)=c1ccc2c(c1)N1C3=C(CCCC3)CC3CCCCC31N=2 (configuration not stated)	0.2	-32	11	0.8	76*	0.8
O=c1[nH]c(-c2ccccc2)cs1	0.9	4	0	1.1	8	1
CCOC(=O)C(=O)NNc1ccc(C)cc1	0.9	-4	1	2*	11	1.4
COc1ccc(-c2ncncc2-c2csc(C)n2)c(O)c1OC	1	0	0	1	1	1
Cc1cc(C)c2c(c1)[C@@H]1C=CC[C@@H]1[C@H](c1ccc(S(=O)(=O)N3CCOCC3)cc1)N2	0.8	-2	0	2.2*	23	1.5
Cc1ccc(S(=O)(=O)NNC(=O)CCC(=O)Nc2ccccc2)cc1	1	10	2	1	2	1
CC1(C)CC(N2CCCC2)=CC(=[N+]2CCCCCC2)C1	1	13	0	0.8	0	0.4
CN(Cc1cccs1)C(=O)/C=C/c1ccccc1[N+](=O)[O-]	1	5	7	1	-1	1
CCc1ccc(CN(C)C(=O)CC2C(=O)NCCN2Cc2ccoc2)cc1 (configuration not stated)	0.9	10	-2	0.8	13	0.9
Cc1ccc(-c2nnc3ccc(SC(C)C(=O)O)nn23)cc1 (configuration not stated)	0.7	-4	-1	1.2	25	0.9
O=C(O)c1ccc(N/N=C/c2ccc(F)c(F)c2)cc1	0.9	-15	1	1.9	9	1.4
SMILES	Diaph act CS	G6PDH counter	Redox H2O2 prof	PMI act hi M6P	Diaphorase inh	PMI act
Cc1ccc2c(Cl)cc(Cl)c(OCC(=O)NCc3ccco3)c2n1	0.5	28	1	1.1	54*	0.9
CCOC(=O)NC1(Nc2cccc(Cl)c2)Oc2ccccc2O1	0.4	11	0	0.6	55*	0.5
O=C(NCCCN1CCN(CCCNC(=O)c2cc([N+](=O)[O-])ccc2Cl)CC1)c1cc([N+](=O)[O-])ccc1Cl	1.2	0	0	1	-19	1.1
CCOc1cc(CNc2ccc3cn[nH]c3c2)ccc1OC	0.4	33	0	1.1	57*	0.7
CCOC(=O)c1c(C)sc2c1N(C(=O)CN(CC)CC)c1cc(Cl)ccc1S2	0.8	3	-1	0.9	25	0.9
CCOC(=O)c1c(C)oc2c1c(CN1CCN(C(=O)OCC)CC1)c(O)c1ccccc12	0.6	40	-1	0.3	36	0.7
O=C(COC(=O)c1cccc(S(=O)(=O)NCc2ccccc2)c1)NCC1CCCO1 (configuration not stated)	0.9	6	-2	1	13	1
Fc1ccc(-c2csc(=S)[nH]2)cc1	0.8	6	0	2.4*	24	1.6
COC(=O)c1cc(OC)c(OC)cc1NC(=O)c1ccccc1C	0.7	0	0	0.9	26	0.9
O=C(N/N=C/c1ccc(N2CCOCC2)o1)c1cccc([N+](=O)[O-])c1	0.2	8	-1	0.4	76*	0.2
CC(C)C(=O)N(c1cc2sc(=O)oc2c2ccccc12)S(=O)(=O)c1cccs1	0.4	10	0	0.8	61*	0.6
Fc1ccc(NC(=S)Nc2cccc3cnccc23)cc1	0.6	51*	1	1.1	44	0.9
CN(C(=O)CO/N=C/c1ccc(Cl)cc1)c1ccccc1	0.9	13	-1	0.9	14	1.1
CC(=O)c1c(N)[nH]c(-c2ccccc2)nc1=S	0.5	-4	0	1	50*	1
CCCCN(CC)C(=O)CSc1nc2c(sc(=S)n2-c2ccc(OCC)cc2)c(=O)[nH]1	0.3	3	0	1.1	72*	1.1
COc1ccc(-n2nc3cc(C)c(N)c(Br)c3n2)cc1	0.3	25	2	0.2	74*	0.1
CCN(CCn1cccn1)Cc1ccccc1OCC(O)CN1CCc2ccccc2C1 (configuration not stated)	1.1	10	7	1	-13	1
OCc1ccnc2c(O)cccc12	0.5	59*	0	0.4	48	0.5
